pKi: −log10 of the molar value.
Key:
[1] = Phytotoxicity against 4-leaf stage Triticum aestivum (wheat) plants assessed as plant growth inhibition at 150 g ai/ha applied through spraying measured 30 days after compound treatment under greenhouse conditions; type: organism-based; settings: in vivo, read-out: GI
[2] = Phytotoxicity against four-leaf stage Brassica napus (oilseed rape) plants assessed as plant growth inhibition at 150 g ai/ha applied through spraying measured 30 days after compound treatment under greenhouse conditions; type: organism-based; settings: in vivo, read-out: GI
[3] = Phytotoxicity against four-leaf stage Zea mays cv. Anjou (maize) plants assessed as plant growth inhibition at 150 g ai/ha applied through spraying measured 30 days after compound treatment under greenhouse conditions; type: organism-based; settings: in vivo, read-out: GI
[4] = Phytotoxicity against four-leaf stage Gossypium hirsutum (cotton) plants assessed as plant growth inhibition at 150 g ai/ha applied through spraying measured 30 days after compound treatment under greenhouse conditions; type: organism-based; settings: in vivo, read-out: GI
[5] = Phytotoxicity against 4-leaf stage Glycine max (soybean) plants assessed as plant growth inhibition at 150 g ai/ha applied through spraying measured 30 days after compound treatment under greenhouse conditions; type: organism-based; settings: in vivo, read-out: GI
[6] = Phytotoxicity against four-leaf stage Oryza sativa (rice) plants assessed as plant growth inhibition at 150 g ai/ha applied through spraying measured 30 days after compound treatment under greenhouse conditions; type: organism-based; settings: in vivo, read-out: GI
[7] = Phytotoxicity against 4-leaf stage Glycine max (soybean) plants assessed as plant growth inhibition at 75 g ai/ha applied through spraying measured 30 days after compound treatment under greenhouse conditions; type: organism-based; settings: in vivo, read-out: GI
[8] = system: Chenopodium album; assay: Post-emergence herbicidal activity against Chenopodium album seedlings assessed as plant growth inhibition at 75 g ai/ha measured 15 days after compound treatment under greenhouse conditions; type: functional; settings: 360 h, read-out: GI
[9] = system: Chenopodium album; assay: Post-emergence herbicidal activity against Chenopodium album seedlings assessed as plant growth inhibition at 37.5 g ai/ha measured 15 days after compound treatment under greenhouse conditions; type: functional; settings: 360 h, read-out: GI
[10] = system: Capsella bursa-pastoris; assay: Post-emergence herbicidal activity against Capsella bursa-pastoris assessed as plant growth inhibition at 75 g ai/ha; type: functional; settings: read-out: GI
Procedure, shortened: (§1)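 Compounds formulated as 100 g/L emulsifiable concentrates in DMF with Tween-80 as emulsifier, then diluted with water. Sprayed post-emergence onto pot-grown plants in a greenhouse, with broadleaf weeds at the 2-leaf stage and grasses at the 1-leaf stage. Clay soil with 1.6% organic matter and CEC 12.1 […]; relative humidity about 50%. Rate (g ai/ha) = active ingredient ÷ pot surface area. Untreated and DMF + Tween-80 solvent controls.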

[11] = system: Symphyotrichum subulatum; assay: Post-emergence herbicidal activity against Symphyotrichum subulatum assessed as plant growth inhibition at 75 g ai/ha; type: functional; settings: read-out: GI; procedure, shortened: as §1
[12] = system: Boehmeria nivea; assay: Post-emergence herbicidal activity against Boehmeria nivea assessed as plant growth inhibition at 75 g ai/ha; type: functional; settings: read-out: GI; procedure, shortened: as §1
[13] = system: Amaranthus spinosus; assay: Post-emergence herbicidal activity against Amaranthus spinosus assessed as plant growth inhibition at 75 g ai/ha; type: functional; settings: read-out: GI; procedure, shortened: as §1
[14] = system: Eleusine indica; assay: Post-emergence herbicidal activity against Eleusine indica assessed as plant growth inhibition at 75 g ai/ha; type: functional; settings: read-out: GI; procedure, shortened: as §1
[15] = system: Cerastium arvense; assay: Post-emergence herbicidal activity against Cerastium arvense assessed as plant growth inhibition at 75 g ai/ha; type: functional; settings: read-out: GI; procedure, shortened: as §1
[16] = system: Veronica polita; assay: Post-emergence herbicidal activity against Veronica polita assessed as plant growth inhibition at 75 g ai/ha; type: functional; settings: read-out: GI; procedure, shortened: as §1
[17] = system: Senna tora; assay: Post-emergence herbicidal activity against Senna tora assessed as plant growth inhibition at 75 g ai/ha; type: functional; settings: read-out: GI; procedure, shortened: as §1
[18] = system: Alkekengi officinarum; assay: Post-emergence herbicidal activity against Physalis alkekengi assessed as plant growth inhibition at 75 g ai/ha; type: functional; settings: read-out: GI; procedure, shortened: as §1
[19] = system: Phytolacca acinosa; assay: Post-emergence herbicidal activity against Raddix phytolaccae assessed as plant growth inhibition at 75 g ai/ha; type: functional; settings: read-out: GI; procedure, shortened: as §1
[20] = system: Ammannia baccifera; assay: Post-emergence herbicidal activity against Ammannia baccifera assessed as plant growth inhibition at 75 g ai/ha; type: functional; settings: read-out: GI; procedure, shortened: as §1
[21] = system: Ludwigia prostrata; assay: Post-emergence herbicidal activity against Ludwigia prostrata assessed as plant growth inhibition at 75 g ai/ha; type: functional; settings: read-out: GI; procedure, shortened: as §1
[22] = system: Commelina communis; assay: Post-emergence herbicidal activity against Commelina communis (Asiatic dayflower) assessed as plant growth inhibition at 75 g ai/ha; type: functional; settings: read-out: GI; procedure, shortened: as §1
[23] = system: Myosoton aquaticum; assay: Post-emergence herbicidal activity against Myosoton aquaticum assessed as plant growth inhibition at 75 g ai/ha; type: functional; settings: read-out: GI; procedure, shortened: as §1
[24] = system: Sonchus asper; assay: Post-emergence herbicidal activity against Sonchus asper assessed as plant growth inhibition at 75 g ai/ha; type: functional; settings: read-out: GI; procedure, shortened: as §1
[25] = system: Polygonum humifusum; assay: Post-emergence herbicidal activity against Polygonum humifusum assessed as plant growth inhibition at 75 g ai/ha; type: functional; settings: read-out: GI; procedure, shortened: as §1
[26] = system: Solanum nigrum; assay: Post-emergence herbicidal activity against Solanum nigrum (black nightshade) assessed as plant growth inhibition at 75 g ai/ha; type: functional; settings: read-out: GI; procedure, shortened: as §1
[27] = system: Chenopodium album; assay: Post-emergence herbicidal activity against Chenopodium album seedlings assessed as plant growth inhibition at 150 g ai/ha measured 15 days after compound treatment under greenhouse conditions; type: functional; settings: 360 h, read-out: GI
[28] = system: Amaranthus retroflexus; assay: Post emergence herbicidal activity against Amaranthus retroflexus seedlings assessed as plant growth inhibition at 75 g ai/ha measured 15 days after compound treatment under greenhouse conditions; type: functional; settings: 360 h, read-out: GI
[29] = system: Amaranthus retroflexus; assay: Post emergence herbicidal activity against Amaranthus retroflexus seedlings assessed as plant growth inhibition at 37.5 g ai/ha measured 15 days after compound treatment under greenhouse conditions; type: functional; settings: 360 h, read-out: GI
[30] = system: Amaranthus retroflexus; assay: Post emergence herbicidal activity against Amaranthus retroflexus seedlings assessed as plant growth inhibition at 150 g ai/ha measured 15 days after compound treatment under greenhouse conditions; type: functional; settings: 360 h, read-out: GI
[31] = system: Brassica juncea; assay: Post-emergence herbicidal activity against Brassica juncea seedlings assessed as plant growth inhibition at 75 g ai/ha measured 15 days after compound treatment under greenhouse conditions; type: functional; settings: 360 h, read-out: GI
[32] = system: Brassica juncea; assay: Post-emergence herbicidal activity against Brassica juncea seedlings assessed as plant growth inhibition at 37.5 g ai/ha measured 15 days after compound treatment under greenhouse conditions; type: functional; settings: 360 h, read-out: GI
[33] = system: Brassica juncea; assay: Post-emergence herbicidal activity against Brassica juncea seedlings assessed as plant growth inhibition at 150 g ai/ha measured 15 days after compound treatment under greenhouse conditions; type: functional; settings: 360 h, read-out: GI
[34] = system: Setaria faberi; assay: Post-emergence herbicidal activity against Setaria faberi (Giant Foxtail) seedlings assessed as plant growth inhibition at 75 g ai/ha measured 15 days after compound treatment under greenhouse conditions; type: functional; settings: 360 h, read-out: GI
[35] = system: Setaria faberi; assay: Post-emergence herbicidal activity against Setaria faberi (Giant Foxtail) seedlings assessed as plant growth inhibition at 37.5 g ai/ha measured 15 days after compound treatment under greenhouse conditions; type: functional; settings: 360 h, read-out: GI
[36] = system: Setaria faberi; assay: Post-emergence herbicidal activity against Setaria faberi (Giant Foxtail) seedlings assessed as plant growth inhibition at 150 g ai/ha measured 15 days after compound treatment under greenhouse conditions; type: functional; settings: 360 h, read-out: GI
[37] = system: Digitaria sanguinalis; assay: Post-emergence herbicidal activity against Digitaria sanguinalis (hairy crabgrass) seedlings assessed as plant growth inhibition at 75 g ai/ha measured 15 days after compound treatment under greenhouse conditions; type: functional; settings: 360 h, read-out: GI
[38] = system: Digitaria sanguinalis; assay: Post-emergence herbicidal activity against Digitaria sanguinalis (hairy crabgrass) seedlings assessed as plant growth inhibition at 37.5 g ai/ha measured 15 days after compound treatment under greenhouse conditions; type: functional; settings: 360 h, read-out: GI
[39] = system: Digitaria sanguinalis; assay: Post-emergence herbicidal activity against Digitaria sanguinalis (hairy crabgrass) seedlings assessed as plant growth inhibition at 150 g ai/ha measured 15 days after compound treatment under greenhouse conditions; type: functional; settings: 360 h, read-out: GI
[40] = system: Echinochloa crus-galli; assay: Post emergence herbicidal activity against Echinochloa crus-galli (barnyard grass) seedlings assessed as plant growth inhibition at 75 g ai/ha measured 15 days after compound treatment under greenhouse conditions; type: functional; settings: 360 h, read-out: GI
[41] = system: Echinochloa crus-galli; assay: Post emergence herbicidal activity against Echinochloa crus-galli (barnyard grass) seedlings assessed as plant growth inhibition at 37.5 g ai/ha measured 15 days after compound treatment under greenhouse conditions; type: functional; settings: 360 h, read-out: GI
[42] = system: Echinochloa crus-galli; assay: Post emergence herbicidal activity against Echinochloa crus-galli (barnyard grass) seedlings assessed as plant growth inhibition at 150 g ai/ha measured 15 days after compound treatment under greenhouse conditions; type: functional; settings: 360 h, read-out: GI
[43] = target: T1, Protoporphyrinogen oxidase, chloroplastic (Nicotiana tabacum, UniProt O24163); assay: Inhibition of Nicotiana tabacum (tobacco) recombinant PPO assessed as protoporphyrin IX formation at room temperature by fluorimetric assay
T1 sequence (O24163 whole entry): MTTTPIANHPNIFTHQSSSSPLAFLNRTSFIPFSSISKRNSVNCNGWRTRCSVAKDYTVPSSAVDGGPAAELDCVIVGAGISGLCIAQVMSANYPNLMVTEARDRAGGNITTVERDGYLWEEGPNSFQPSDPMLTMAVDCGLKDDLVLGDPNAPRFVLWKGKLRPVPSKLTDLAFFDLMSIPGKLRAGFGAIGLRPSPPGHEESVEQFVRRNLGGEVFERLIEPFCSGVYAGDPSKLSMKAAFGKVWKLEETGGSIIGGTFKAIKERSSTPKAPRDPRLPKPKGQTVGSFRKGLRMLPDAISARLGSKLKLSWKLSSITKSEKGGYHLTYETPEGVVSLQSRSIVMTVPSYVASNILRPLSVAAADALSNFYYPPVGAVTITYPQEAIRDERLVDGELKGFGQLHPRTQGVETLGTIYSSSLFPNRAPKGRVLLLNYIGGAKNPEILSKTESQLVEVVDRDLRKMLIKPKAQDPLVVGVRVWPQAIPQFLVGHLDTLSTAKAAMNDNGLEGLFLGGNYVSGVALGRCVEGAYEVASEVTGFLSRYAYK

Molecule `Cc1nn(-c2cc(NS(C)(=O)=O)c(Cl)cc2Cl)c(=O)n1C(F)F` [SULFENTRAZONE] has an inhibition at 720 h [1] of 20%, an inhibition at 720 h [2] of 100% and an inhibition at 720 h [3] of 70%. For the same molecule, the inhibition at 720 h [4] was 100%, the inhibition at 720 h [5] was 20% and the inhibition at 720 h [6] was 70%. The inhibition at 720 h [7] was 10%, the inhibition of growth at 75 g/ha [8] was at least 90% and the inhibition of growth at 37.5 g/ha [9] was 60%. It also gave an inhibition of growth at 75 g/ha [10] of 100%, an inhibition of growth at 75 g/ha [11] of 100% and an inhibition of growth at 75 g/ha [12] of 100%. For the same molecule, the inhibition of growth at 75 g/ha [13] was 100%, the inhibition of growth at 75 g/ha [14] was 100% and the inhibition of growth at 75 g/ha [15] was over 90%. For the same molecule, the inhibition of growth at 75 g/ha [16] was 100%, the inhibition of growth at 75 g/ha [17] was over 90% and the inhibition of growth at 75 g/ha [18] was 100%. The inhibition of growth at 75 g/ha [19] was 100%, the inhibition of growth at 75 g/ha [20] was 100% and the inhibition of growth at 75 g/ha [21] was 100%. It also gave an inhibition of growth at 75 g/ha [22] of 100%, an inhibition of growth at 75 g/ha [23] of over 90% and an inhibition of growth at 75 g/ha [24] of 100%. For the same molecule, the inhibition of growth at 75 g/ha [25] was 100%, the inhibition of growth at 75 g/ha [26] was 100% and the inhibition of growth at 150 g/ha [27] was at least 90%. The inhibition of growth at 75 g/ha [28] was at least 90%, the inhibition of growth at 37.5 g/ha [29] was 80% and the inhibition of growth at 150 g/ha [30] was at least 90%. For the same molecule, the inhibition of growth at 75 g/ha [31] was at least 90%, the inhibition of growth at 37.5 g/ha [32] was 80% and the inhibition of growth at 150 g/ha [33] was at least 90%. For the same molecule, the inhibition of growth at 75 g/ha [34] was 80%, the inhibition of growth at 37.5 g/ha [35] was 60% and the inhibition of growth at 150 g/ha [36] was at least 90%. The inhibition of growth at 75 g/ha [37] was 50%, the inhibition of growth at 37.5 g/ha [38] was under 50% and the inhibition of growth at 150 g/ha [39] was 60%. It also gave an inhibition of growth at 75 g/ha [40] of at least 90%, an inhibition of growth at 37.5 g/ha [41] of 80% and an inhibition of growth at 150 g/ha [42] of at least 90%. The pKi [43] was 7.52.

Reference: ChEMBL document CHEMBL3046000, “Design and synthesis of 1-(benzothiazol-5-yl)-1H-1,2,4-triazol-5-ones as protoporphyrinogen oxidase inhibitors” (Bioorg Med Chem, 2013)
